The test system of one data set is Bacillus subtilis. The data set can be described thus: Antibacterial activity against Bacillus subtilis NBRC 3513 after overnight incubation by microplate dilution method. In kind it is functional. The gist of the method: (§1)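 MIC read by microplate broth dilution with an inoculum of 10^6 organisms per ml of medium. Each peptide was tested 7–10 times.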
A further data set deals with Priestia megaterium. In words: Antibacterial activity against Bacillus megaterium ATCC 19213 after overnight incubation by microplate dilution method. It is filed as functional. The gist of the method:
as §1

In data set [1] the test system is Staphylococcus epidermidis. In words: Antibacterial activity against Staphylococcus epidermidis NBRC 12933 after overnight incubation by microplate dilution method. It is filed as functional. The gist of the method: as §1
Another data set relates to Staphylococcus aureus. In words: Antibacterial activity against Staphylococcus aureus NBRC 12732 after overnight incubation by microplate dilution method. It is filed as functional. A digest of the protocol:
as §1

The nature of data set [2]: Hemolytic activity against sheep RBC at 20 to 100 uM after 30 mins by spectrophotometry. In kind it is ADME, cell-based, Ovis aries. The settings on record: erythrocyte, 0.5 h. A digest of the protocol:
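Sheep erythrocytes were exposed to a range of peptide concentrations to build hemolysis (%) dose–response curves. The experiment was run three times per peptide.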

In another data set the test system is Pseudomonas aeruginosa. In words: Antibacterial activity against Pseudomonas aeruginosa NBRC 3080 after overnight incubation by microplate dilution method. It is filed as functional. The gist of the method:
as §1

A further data set concerns Escherichia coli. The data set can be described thus: Antibacterial activity against Escherichia coli NBRC 12734 after overnight incubation by microplate dilution method. It is filed as functional. A digest of the protocol:
as §1

≈ marks a conversion by molar mass, not a printed value. Peptide text beside a SMILES is read from it.

As usually defined, the MIC is the least concentration at which growth counts as inhibited. The low end stands for a more susceptible organism, the high end for a less susceptible organism. Turning to `CC(C)C[C@@H]1NC(=O)[C@H](CCCN)NC(=O)[C@H](C(C)C)NC(=O)[C@@H]2C[C@@H](N)CN2C(=O)[C@@H](Cc2ccccc2)NC(=O)[C@H](CC(C)C)NC(=O)[C@H](CCCN)NC(=O)[C@H](C(C)C)NC(=O)[C@@H]2CCCN2C(=O)[C@@H](Cc2ccccc2)NC1=O`, the minimal inhibitory concentration (MIC) turned out to be 6.25 µg/mL (≈ 5.4 µM) in the data set on Bacillus subtilis; 6.25 µg/mL (≈ 5.4 µM) in the data set on Priestia megaterium; 6.25 µg/mL (≈ 5.4 µM) in data set [1]; 12.5 µg/mL (≈ 10.8 µM) against Staphylococcus aureus; 50 µg/mL (≈ 43.2 µM) in the data set on Pseudomonas aeruginosa; 25 µg/mL (≈ 21.6 µM) with Escherichia coli. The Activity entry in data set [2] is given as “Toxic”.

Take `CC(C)C[C@@H]1NC(=O)[C@H](CCCN)NC(=O)[C@H](C(C)C)NC(=O)[C@@H]2CCCN2C(=O)[C@@H](Cc2ccccc2)NC(=O)[C@H](CC(C)C)NC(=O)[C@H](CCCN)NC(=O)[C@H](C(C)C)NC(=O)[C@@H]2CCCN2C(=O)[C@@H](Cc2ccccc2)NC1=O` [GRAMICIDIN S] (HELM PEPTIDE1{L.[dF].P.V.[Orn].L.[dF].P.V.[Orn]}$PEPTIDE1,PEPTIDE1,1:R1-10:R2$$$V2.0): the MIC against Bacillus subtilis stood at 3.13 µg/mL (≈ 2.74 µM); against Priestia megaterium, 3.13 µg/mL (≈ 2.74 µM); in data set [1], 3.13 µg/mL (≈ 2.74 µM); against Staphylococcus aureus, 3.13 µg/mL (≈ 2.74 µM); with Pseudomonas aeruginosa it was 25 µg/mL (≈ 21.9 µM); in the data set with Escherichia coli, 25 µg/mL (≈ 21.9 µM).

For `CC(C)C[C@@H]1NC(=O)[C@H](CCCN)NC(=O)[C@H](C(C)C)NC(=O)[C@@H]2C[C@H](N)CN2C(=O)[C@@H](Cc2ccccc2)NC(=O)[C@H](CC(C)C)NC(=O)[C@H](CCCN)NC(=O)[C@H](C(C)C)NC(=O)[C@@H]2CCCN2C(=O)[C@@H](Cc2ccccc2)NC1=O`, the minimal inhibitory concentration (MIC) with Bacillus subtilis came to 6.25 µg/mL (≈ 5.4 µM); in the data set with Priestia megaterium, 6.25 µg/mL (≈ 5.4 µM); in data set [1], 6.25 µg/mL (≈ 5.4 µM); in the data set with Staphylococcus aureus, 12.5 µg/mL (≈ 10.8 µM); in the data set with Pseudomonas aeruginosa it was 50 µg/mL (≈ 43.2 µM); with Escherichia coli, 25 µg/mL (≈ 21.6 µM). In data set [2], the Activity result is “Toxic”.

As for `CCCCCCCC(=O)N[C@H]1C[C@H]2C(=O)N[C@@H](C(C)C)C(=O)N[C@@H](CCCN)C(=O)N[C@@H](CC(C)C)C(=O)N[C@H](Cc3ccccc3)C(=O)N3CCC[C@H]3C(=O)N[C@@H](C(C)C)C(=O)N[C@@H](CCCN)C(=O)N[C@@H](CC(C)C)C(=O)N[C@H](Cc3ccccc3)C(=O)N2C1`, the MIC against Bacillus subtilis was 12.5 µg/mL (≈ 9.75 µM); in the data set on Priestia megaterium, 6.25 µg/mL (≈ 4.87 µM); in data set [1] it was 6.25 µg/mL (≈ 4.87 µM); in the data set on Staphylococcus aureus, 6.25 µg/mL (≈ 4.87 µM); with Pseudomonas aeruginosa it was 50 µg/mL (≈ 39 µM); in the data set with Escherichia coli, 50 µg/mL (≈ 39 µM). In addition, the Activity entry in data set [2] is listed as “Toxic”.

The values are drawn from ChEMBL document CHEMBL1933037, “Fatty acyl-gramicidin S derivatives with both high antibiotic activity and low hemolytic activity” (Bioorg Med Chem Lett, 2012).
